The GI50 is the concentration that inhibits growth by half. Read a high GI50 as less potent growth inhibition. The TGI is the concentration giving total growth inhibition. Higher therefore signals less potent growth arrest.

Molecules are shown by their SMILES.

The source of these data is ChEMBL document CHEMBL2202989, “New adamantane phenylalkylamines with σ-receptor binding affinity and anticancer activity, associated with putative antagonism of neuropathic pain” (J Med Chem, 2012).

Series [1] has as its system BXPC-3. The experiment in a line: Antitumor activity against human BxPC3 cells xenografted in SCID mouse assessed as tumor growth inhibition at 70 mg/kg, ip administered twice a week for three cycles measured after 3 cycles relative to control. The class given is functional. Conditions: BXPC-3, ip, route intraperitoneal, read-out: TGI. The procedure, abridged: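 BxPC3 xenografts were grown in SCID mice from inocula of 10^6 exponentially growing cells, with 10 mice (20 tumors) per group. Treatment started ip once tumors averaged about 100 mm3. The test agent was given in 5% Tween 80 and gemcitabine in water for injection. Tumor volume was measured by caliper twice weekly and %ΔT/ΔC was computed; two-tailed Student's t test.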
(In general: Xenograft models place foreign cells or tissue in a host animal.)

Series [2] relates to BXPC-3. The experiment in a line: Growth inhibition of human BxPC3 cells after 48 hrs by SRB assay. Type of series: functional. Conditions: BXPC-3, 48 h. The procedure, abridged: (§1)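 Cells grown in RPMI 1640 with 5% heat-inactivated FCS, 2 mM L-glutamine and antibiotics, 37 °C, 5% CO2. Seeded at 3500–30000 cells/well and left 24 h before dosing. DMSO solutions added at 10-fold dilutions from 100 to 0.01 μM for 48 h. Cells TCA-fixed and SRB-stained, absorbance read at 540 nm; GI50 derived against the time-zero plate.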
In general terms: In SRB staining, fixed cells bind dye roughly in proportion to their protein.

The subject of the next series is MIA PaCa-2. The experiment in a line: Growth inhibition of human MIAPaCa2 cells after 48 hrs by SRB assay. The class given is functional. Conditions: MIA PaCa-2, 48 h; for CC50: read-out: LC50 (the source's name). The procedure, abridged:
as §1

Series [3] relates to BXPC-3. The experiment in a line: Antitumor activity against human BxPC3 cells xenografted in SCID mouse assessed as tumor growth inhibition at 17 mg/kg, ip administered twice a week for three cycles measured after 3 cycles relative to control. As to conditions: BXPC-3, ip, route intraperitoneal, read-out: TGI. Type of series: functional. The procedure, abridged: (§2)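 SCID mice bearing BxPC3 pancreatic xenografts, 10 mice per group (20 tumors). Drug dissolved in water for injection, given ip twice a week for three cycles. Controls were untreated and 5% Tween 80 vehicle. Tumor volume measured by caliper twice weekly; reduction reported on termination day. Two-tailed Student's t test.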

For a further series, the system named is HCT-15. The experiment in a line: Growth inhibition of human HCT15 cells after 48 hrs by SRB assay. The class given is functional. Conditions: HCT-15, 48 h. The procedure, abridged:
as §1

The test system of series [4] is BXPC-3. The experiment in a line: Antitumor activity against human BxPC3 cells xenografted in SCID mouse assessed as tumor growth inhibition at 35 mg/kg, ip administered twice a week for three cycles measured after 3 cycles relative to control. The class given is functional. Conditions: BXPC-3, ip, route intraperitoneal, read-out: TGI. The procedure, abridged:
as §2

For a further series, the system named is U-251. The experiment in a line: Growth inhibition of human U251 cells after 48 hrs by SRB assay. Type of series: functional. As to conditions: U-251, 48 h. The procedure, abridged: as §1
The subject of another series is MCF7. The experiment in a line: Growth inhibition of human MCF7 cells after 48 hrs by SRB assay. Type of series: functional. As to conditions: MCF7, 48 h. The procedure, abridged:
as §1

For a further series, the system named is HCT-116. The experiment in a line: Growth inhibition of human HCT116 cells after 48 hrs by SRB assay. Type of series: functional. Conditions: HCT-116, 48 h. The procedure, abridged:
as §1

The next series relates to OVCAR-5. The experiment in a line: Growth inhibition of human OVCAR5 cells after 48 hrs by SRB assay. The class given is functional. Conditions: OVCAR-5, 48 h. The procedure, abridged: as §1
Another series has as its system SK-HEP1. The experiment in a line: Growth inhibition of human SKHEP1 cells after 48 hrs by SRB assay. The class given is functional. Conditions: SK-HEP1, 48 h. The procedure, abridged: as §1
Another series relates to NHDF. The experiment in a line: (§3) Growth inhibition of human NHDF cells after 48 hrs by SRB assay. Type of series: cell-based. As to conditions: nhdf, 48 h. The procedure, abridged: as §1
Series [5] can be described thus: as §3. The class given is cell-based. Conditions: NHDF cells. The procedure, abridged: as §1
The next series concerns DU-145. The experiment in a line: Growth inhibition of human DU145 cells after 48 hrs by SRB assay. As to conditions: DU-145, 48 h. The class given is functional. The procedure, abridged: as §1
Another series deals with PC-3. The experiment in a line: Growth inhibition of human PC3 cells after 48 hrs by SRB assay. Type of series: functional. Conditions: PC-3, 48 h. The procedure, abridged: as §1
Series [6] is described as follows: Growth inhibition of human MSC cells after 48 hrs by SRB assay. Type of series: cell-based. The procedure, abridged:
as §1

Series [7] can be described thus: Growth inhibition of human HUVEC cells after 48 hrs by SRB assay. Type of series: cell-based. Conditions: HUVEC cells. The procedure, abridged:
as §1

The next series concerns IGROV-1. The experiment in a line: Growth inhibition of human IGROV1 cells after 48 hrs by SRB assay. The class given is functional. Conditions: IGROV-1, 48 h. The procedure, abridged: as §1
Another series has as its system HL-60(TB). The experiment in a line: Growth inhibition of human HL-60(TB) cells after 48 hrs by SRB assay. As to conditions: HL-60, 48 h. The class given is functional. The procedure, abridged: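 Cells kept in RPMI 1640 with 5% FCS at 37 °C, 5% CO2, and seeded 24 h before dosing. Compound given from DMSO at 10-fold dilutions, 100 to 0.01 μM, for 48 h. Cells fixed with TCA, stained with SRB, absorbance read at 540 nm. GI50 taken from a time-zero plate.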

[8] abbreviates: read-out: LC50 (the source's name).

On to `Nc1ccn([C@@H]2O[C@H](CO)[C@@H](O)C2(F)F)c(=O)n1` [GEMCITABINE], for which the inhibition in vivo at 70 mg/kg in the series on BXPC-3 [1] is 38.1%. Also, in the series on BXPC-3 [2], the GI50 was determined as 3.64 µM and total growth inhibition (TGI) required 9.05 µM. Besides, in the series on MIA PaCa-2, halving of growth (GI50) required 35.8 µM, net growth stopped (TGI) at 100 µM and the CC50 is 0.1 µM.
Take `O=c1[nH]cc(F)c(=O)[nH]1` [FLUOROURACIL]: the inhibition in vivo at 17 mg/kg with BXPC-3 [3] was found to be 23.7%. The GI50 in the series with HCT-15 worked out at 21.1 µM; in the series with U-251, 69.6 µM; in the series with MCF7, 14.5 µM; in the series on BXPC-3 [2], 2.9 µM; in the series on HCT-116, 8.8 µM; with MIA PaCa-2, 30.6 µM. In addition, the GI50 with OVCAR-5 is 26.4 µM; in the series on SK-HEP1, 7.6 µM; with DU-145, 20 µM; with PC-3, 10.5 µM; with IGROV-1, 8.12 µM; in the series with HL-60(TB) it was 0.1 µM. Further, the TGI was 100 µM in the series on HCT-15; 100 µM in the series on U-251; 100 µM in the series on MCF7; 8.4 µM with BXPC-3 [2]; 100 µM in the series with HCT-116; 100 µM in the series with MIA PaCa-2. For the same molecule, the TGI came to 100 µM in the series on OVCAR-5; 100 µM in the series on SK-HEP1; 100 µM with NHDF; 100 µM with DU-145; 100 µM in the series on PC-3; 1 µM in series [6]. Besides, the TGI in the series on IGROV-1 came to 100 µM; with HL-60(TB), 0.1 µM. The CC50 with HCT-15 (setting [8]), in the series with U-251 (setting [8]), in the series with MCF7 (setting [8]), with HCT-116 (setting [8]), in the series with MIA PaCa-2 and with OVCAR-5 (setting [8]) was 0.1 µM in each case. The CC50 with SK-HEP1 (setting [8]), in the series with DU-145 (setting [8]), in the series with PC-3 (setting [8]), with IGROV-1 (setting [8]) and in the series with HL-60(TB) (setting [8]) was 0.1 µM throughout. In addition, the inhibition in vivo at 35 mg/kg in the series on BXPC-3 [4] stood at 36.7%. In addition, the GI50 at 48 h in series [5] came out at 62 µM; in series [7], 3.6 µM.
